# Reference: ChEMBL document CHEMBL4689842, “EUbOPEN Chemogenomics Library wave 1” (2021)
# Test system: U2OS
# Assay: Multiplex assay against U2OS
# Type: toxicity, cell-based
# Details: human
# Summary of the method: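 Phenotypes for tubulin, mitochondrial mass and membrane permeability are expressed as per cents of healthy-nucleus cells. Cells were stained live at seeding with Hoechst33342, BioTracker Green Microtubule Cytoskeleton Dye, MitoTracker Red and Annexin V Alexa Fluor 680, then imaged after compound addition on a CQ1 microscope at 37°C and 5% CO2. Machine-learning gating in CellPathfinder separated Hoechst high-intensity objects from normal cells, divided normal cells by nuclear state (healthy, pyknosed, fragmented) and divided pyknosed cells into mitotic or apoptotic.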
# [1] = 12 h, 1 µM, compound concentration 1 uM, replicate 1
# [2] = 12 h, 1 µM, compound concentration 1 uM, replicate 2
# [3] = 12 h, 10 µM, compound concentration 10 uM, replicate 1
# [4] = 12 h, 10 µM, compound concentration 10 uM, replicate 2
# [5] = 24 h, 1 µM, compound concentration 1 uM, replicate 1
# [6] = 24 h, 1 µM, compound concentration 1 uM, replicate 2
# [7] = 24 h, 10 µM, compound concentration 10 uM, replicate 1
# [8] = 24 h, 10 µM, compound concentration 10 uM, replicate 2
# [9] = 48 h, 1 µM, compound concentration 1 uM, replicate 1
# [10] = 48 h, 1 µM, compound concentration 1 uM, replicate 2
# [11] = 48 h, 10 µM, compound concentration 10 uM, replicate 1
# [12] = 48 h, 10 µM, compound concentration 10 uM, replicate 2
structure (smiles),measurement,setting,value
CNc1cc(Oc2cc(C(=O)Nc3cc(N4CCN(C)CC4)cc(C(F)(F)F)c3)ccc2C)ncn1,Population Apoptotic (%),[1],32%
same,Population Healthy Nuclei (%),[1],59%
same,Population Hoechst High Intensity Objects (%),[1],11%
same,Population Membrane Permeable-Phenotype (%),[1],4%
same,Population Mitochondria Different-Phenotype (%),[1],68%
same,Population Mitotic Cells (%),[1],67%
same,Population Normal (%),[1],88%
same,Population Pyknosed Nuclei (%),[1],30%
same,Population Tubulin-Different-Phenotype (%),[1],60%
same,Total Cell Count,[1],176
same,Population Apoptotic (%),[2],54%
same,Population Fragmented Nuclei (%),[2],10%
same,Population Healthy Nuclei (%),[2],73%
same,Population Hoechst High Intensity Objects (%),[2],2%
same,Population Membrane Permeable-Phenotype (%),[2],10%
same,Population Mitochondria Different-Phenotype (%),[2],60%
same,Population Mitotic Cells (%),[2],45%
same,Population Normal (%),[2],97%
same,Population Pyknosed Nuclei (%),[2],16%
same,Population Tubulin-Different-Phenotype (%),[2],52%
same,Total Cell Count,[2],56
same,Population Apoptotic (%),[3],90%
same,Population Fragmented Nuclei (%),[3],40%
same,Population Healthy Nuclei (%),[3],10%
same,Population Hoechst High Intensity Objects (%),[3],6%
same,Population Membrane Permeable-Phenotype (%),[3],100%
same,Population Mitochondria Different-Phenotype (%),[3],100%
same,Population Mitotic Cells (%),[3],9%
same,Population Normal (%),[3],93%
same,Population Pyknosed Nuclei (%),[3],48%
same,Population Tubulin-Different-Phenotype (%),[3],100%
same,Total Cell Count,[3],116
same,Population Apoptotic (%),[4],73%
same,Population Fragmented Nuclei (%),[4],24%
same,Population Healthy Nuclei (%),[4],13%
same,Population Hoechst High Intensity Objects (%),[4],33%
same,Population Membrane Permeable-Phenotype (%),[4],58%
same,Population Mitochondria Different-Phenotype (%),[4],66%
same,Population Mitotic Cells (%),[4],26%
same,Population Normal (%),[4],66%
same,Population Pyknosed Nuclei (%),[4],61%
same,Population Tubulin-Different-Phenotype (%),[4],66%
same,Total Cell Count,[4],70
same,Population Apoptotic (%),[5],46%
same,Population Fragmented Nuclei (%),[5],11%
same,Population Healthy Nuclei (%),[5],64%
same,Population Hoechst High Intensity Objects (%),[5],9%
same,Population Membrane Permeable-Phenotype (%),[5],10%
same,Population Mitochondria Different-Phenotype (%),[5],64%
same,Population Mitotic Cells (%),[5],53%
same,Population Normal (%),[5],90%
same,Population Pyknosed Nuclei (%),[5],23%
same,Population Tubulin-Different-Phenotype (%),[5],55%
same,Total Cell Count,[5],174
same,Population Apoptotic (%),[6],50%
same,Population Fragmented Nuclei (%),[6],16%
same,Population Healthy Nuclei (%),[6],63%
same,Population Hoechst High Intensity Objects (%),[6],6%
same,Population Membrane Permeable-Phenotype (%),[6],13%
same,Population Mitochondria Different-Phenotype (%),[6],68%
same,Population Mitotic Cells (%),[6],50%
same,Population Normal (%),[6],93%
same,Population Pyknosed Nuclei (%),[6],19%
same,Population Tubulin-Different-Phenotype (%),[6],51%
same,Total Cell Count,[6],58
same,Population Apoptotic (%),[7],93%
same,Population Fragmented Nuclei (%),[7],47%
same,Population Healthy Nuclei (%),[7],3%
same,Population Hoechst High Intensity Objects (%),[7],10%
same,Population Membrane Permeable-Phenotype (%),[7],100%
same,Population Mitochondria Different-Phenotype (%),[7],100%
same,Population Mitotic Cells (%),[7],6%
same,Population Normal (%),[7],89%
same,Population Pyknosed Nuclei (%),[7],48%
same,Population Tubulin-Different-Phenotype (%),[7],100%
same,Total Cell Count,[7],120
same,Population Apoptotic (%),[8],76%
same,Population Fragmented Nuclei (%),[8],16%
same,Population Healthy Nuclei (%),[8],23%
same,Population Hoechst High Intensity Objects (%),[8],48%
same,Population Membrane Permeable-Phenotype (%),[8],80%
same,Population Mitochondria Different-Phenotype (%),[8],80%
same,Population Mitotic Cells (%),[8],23%
same,Population Normal (%),[8],51%
same,Population Pyknosed Nuclei (%),[8],60%
same,Population Tubulin-Different-Phenotype (%),[8],80%
same,Total Cell Count,[8],76
same,Population Apoptotic (%),[9],54%
same,Population Fragmented Nuclei (%),[9],21%
same,Population Healthy Nuclei (%),[9],60%
same,Population Hoechst High Intensity Objects (%),[9],6%
same,Population Membrane Permeable-Phenotype (%),[9],11%
same,Population Mitochondria Different-Phenotype (%),[9],50%
same,Population Mitotic Cells (%),[9],45%
same,Population Normal (%),[9],93%
same,Population Pyknosed Nuclei (%),[9],18%
same,Population Tubulin-Different-Phenotype (%),[9],49%
same,Total Cell Count,[9],163
same,Population Apoptotic (%),[10],50%
same,Population Fragmented Nuclei (%),[10],14%
same,Population Healthy Nuclei (%),[10],70%
same,Population Hoechst High Intensity Objects (%),[10],4%
same,Population Membrane Permeable-Phenotype (%),[10],24%
same,Population Mitochondria Different-Phenotype (%),[10],54%
same,Population Mitotic Cells (%),[10],50%
same,Population Normal (%),[10],95%
same,Population Pyknosed Nuclei (%),[10],14%
same,Population Tubulin-Different-Phenotype (%),[10],50%
same,Total Cell Count,[10],51
same,Population Apoptotic (%),[11],96%
same,Population Fragmented Nuclei (%),[11],52%
same,Population Healthy Nuclei (%),[11],2%
same,Population Hoechst High Intensity Objects (%),[11],20%
same,Population Membrane Permeable-Phenotype (%),[11],100%
same,Population Mitochondria Different-Phenotype (%),[11],100%
same,Population Mitotic Cells (%),[11],3%
same,Population Normal (%),[11],80%
same,Population Pyknosed Nuclei (%),[11],45%
same,Population Tubulin-Different-Phenotype (%),[11],100%
same,Total Cell Count,[11],142
same,Population Apoptotic (%),[12],47%
same,Population Fragmented Nuclei (%),[12],22%
same,Population Healthy Nuclei (%),[12],45%
same,Population Hoechst High Intensity Objects (%),[12],50%
same,Population Membrane Permeable-Phenotype (%),[12],89%
same,Population Mitochondria Different-Phenotype (%),[12],89%
same,Population Mitotic Cells (%),[12],52%
same,Population Normal (%),[12],50%
same,Population Pyknosed Nuclei (%),[12],31%
same,Population Tubulin-Different-Phenotype (%),[12],89%
same,Total Cell Count,[12],85
